Assay results taken from publication PMC9053741 (RSC Advances, 2020).
Like-named read-outs stand apart in the source and are kept apart here.

Tests used:
HepG-2 = experiment: Cytotoxicity assay; assay type: cell-based, Human; conditions: for IC50: read-out: IC50 HepG-2; for SI (selectivity indices): LO2 vs HepG-2, 48 h
LO2 = experiment: Cytotoxicity assay; assay type: cell-based; conditions: read-out: IC50 LO2
HepG-2 cells [1] = experiment: Cell cycle distribution analysis; assay type: cell-based, Human; conditions: HepG-2, 5 μM, 24 h
Summary of the method: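 HepG-2 seeded at 1 × 10^5 cells per mL, settled 12 h at 37 °C in 5% CO2. Exposed to 5 μM test compound for 24 h, washed with cold PBS (pH 7.4) and fixed in 75% EtOH for 12 h at −20 °C. Treated with RNase (2.5 mg mL−1), stained with propidium iodide for 0.5 h, then run on a flow cytometer, 10000 events per sample.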

ferritin = experiment: Western blot, ferritin expression; assay type: cell-based, Human; conditions: HepG-2, 5 μM, 24 h
Summary of the method: (§1)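 HepG-2 seeded at 1 × 10^5 cells per mL, grown 24 h, then given 5 μM test compound for 24 h. Cells washed in ice-cold PBS, lysed, and spun at 10000g for 15 min at 4 °C. Protein measured by […], separated by SDS-PAGE and transferred to PVDF on ice for 3 h. Blocked in 5% skim milk/TBST for 1 h at 25 °C, primary antibody overnight at 4 °C, secondary 1 h at 25 °C. ECL detection, normalized to β-actin and expressed relative to control. Student's t test.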

HepG-2 cells [2] = experiment: Cell apoptosis assay; assay type: cell-based, Human; conditions: HepG-2, 5 μM, 24 h
Summary of the method: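 HepG-2 (1 × 10^6 cells per mL) exposed to 5 μM test compound for 24 h at 37 °C in 5% CO2. Resuspended in binding buffer (140 mM NaCl, 2.5 mM CaCl2, 10 mM Hepes/NaOH, pH 7.4) and stained with Annexin V and PI for 20 min at room temperature using a kit protocol. Early and late apoptotic fractions measured by flow cytometry.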

cyclin A = experiment: Western blot, cyclin A expression; assay type: cell-based, Human; conditions: HepG-2, 5 μM, 24 h
Summary of the method: as §1

Cdk 2 = experiment: Western blot, Cdk 2 expression; assay type: cell-based, Human; conditions: HepG-2, 5 μM, 24 h
Summary of the method: as §1

[3] = test system: transferrin receptor-1 (TfR1); experiment: Western blot, TfR1 expression; assay type: cell-based, Human; conditions: HepG-2, 5 μM, 24 h
Summary of the method: as §1

HepG-2 cells [4] = experiment: Intracellular ROS measurements; assay type: cell-based, Human; conditions: HepG-2, 5 μM, 24 h
Summary of the method: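 Using a kit protocol, HepG-2 were incubated with 5 μM test compound in serum-free medium for 24 h at 37 °C. 2 μM H2DCF-DA was then added and cells washed with serum-free medium. Fluorescence measured by flow cytometry and expressed relative to untreated control.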

cyclin E = experiment: Western blot, cyclin E expression; assay type: cell-based, Human; conditions: HepG-2, 5 μM, 24 h
Summary of the method: as §1

SMILES	IC50 (HepG-2; HepG-2 cells, 48 h, MTT)	IC50 (LO2; LO2 normal cells, 48 h, MTT)	IC50 (HepG-2; Homo sapiens, HepG2, 48 h)	SI (selectivity indices) (HepG-2)	IC50 (LO2; Homo sapiens, L02, 48 h)	other results
NC1=N[N+]2=C(c3ccccc3)c3cccc[n+]3[Ga-2]2([Cl])([Cl])[S]1 [C1, Dichlorido[2-(phenyl(pyridin-2-yl)methylene)hydrazinecarbothioamide-N,N′,S]gallium(III)]	5750 ± 540 nM	33.8 ± 2.13 µM				
CNC1=N[N+]2=C(c3ccccc3)c3cccc[n+]3[Ga-2]2([Cl])([Cl])[S]1 [C2, Dichlorido[N-methyl-2-(phenyl(pyridin-2-yl)methylene)hydrazinecarbothioamide-N,N,S]-gallium(III)]	2760 ± 390 nM	25.8 ± 2.93 µM				
CCNC1=N[N+]2=C(c3ccccc3)c3cccc[n+]3[Ga-2]2([Cl])([Cl])[S]1 [C3, Dichlorido[N-ethyl-2-(phenyl(pyridin-2-yl)methylene)hydrazinecarbothioamide-N,N,S]-gallium(III)]	1230 ± 90 nM	26.6 ± 3.86 µM				
[Cl][Ga-2]12([Cl])[S]C(NC3CCCCC3)=N[N+]1=C(c1ccccc1)c1cccc[n+]12 [C4, Dichlorido[N-cyclohexyl-2-(phenyl(pyridin-2-yl)methylene)hydrazinecarbothioamide-N,N,S]-gallium(III)]	970 ± 20 nM	20.4 ± 1.13 µM				
N.N.[Cl][Pt][Cl] [Cisplatin, reference compound]	22400 ± 2210 nM	21.3 ± 2.35 µM				
[Cl][Ga]([Cl])[Cl] [GaCl3, reference compound]	> 50000 nM	> 50 µM				anticancer activity (HepG-2; 50 μM): not observed
NC(=S)NN=C(c1ccccc1)c1ccccn1 [L1, 2-(Phenyl(pyridin-2-yl)methylene)hydrazinecarbothioamide]			11400 ± 210 nM	3.84	43.6 ± 2.84 µM	
CNC(=S)NN=C(c1ccccc1)c1ccccn1 [L2, N-Methyl-2-(phenyl(pyridin-2-yl)methylene)hydrazinecarbothioamide]			4560 ± 110 nM	7.84	35.8 ± 2.19 µM	
CCNC(=S)NN=C(c1ccccc1)c1ccccn1 [L3, N-Ethyl-2-(phenyl(pyridin-2-yl)methylene)hydrazinecarbothioamide]			2430 ± 100 nM	13.57	33 ± 3.64 µM	
S=C(NN=C(c1ccccc1)c1ccccn1)NC1CCCCC1 [L4, N-Cyclohexyl-2-(phenyl(pyridin-2-yl)methylene)hydrazinecarbothioamide]			1320 ± 90 nM	22.97	30.3 ± 2.16 µM	
CN(C)C(=S)NN=C(c1ccccc1)c1ccccn1 [L5, N,N-dimethyl-2-(phenyl(pyridin-2-yl)methylene)hydrazinecarbothioamide]			570 ± 40 nM	41.84	23.9 ± 2 µM	
CN(C(=S)NN=C(c1ccccc1)c1ccccn1)C1CCCCC1 [L6, N-Cyclohexyl-N-methyl-2-(phenyl(pyridin-2-yl)methylene)hydrazinecarbothioamide]			320 ± 20 nM	36.06	11.5 ± 0.54 µM	G1 phase cell proportion (HepG-2 cells [1]): increase; percentage of G2 phase cells compared to the vehicle-treated control (HepG-2 cells [1]): reduced; expression of ferritin relative to the control group (ferritin): 0.72 fold; percentage of early apoptosis and late apoptosis relative to the control (HepG-2 cells [2]): 24.87%; cyclin A expression level (cyclin A): significant (p < 0.05) decreased; Cdk 2 expression level (Cdk 2): significant (p < 0.05) decreased; expression of TfR1 compared to the vehicle-treated control [3]: about 1.43 fold; percentage of intracellular ROS level relative to the control (HepG-2 cells [4]): 17.12%; cyclin E expression level (cyclin E): significant (p < 0.05) decreased
